# Shown are actives, neighbours in structure and some others; about 2.9% of the full set was active somewhere.
# Wee1 stabilizer = inhibitors of human Wee1 degradation; P30291; HeLa Luc-Wee1K328M stability, luciferase luminescence; 100% = proteasome inhibitor MG132 effect; reporter increase, % at 5 µM; actives 1.2% (n = 220,000);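 active = activation above the mean of all tested compounds plus 3 SD, set per screening run, cut at about 8.8% in these data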;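 note: cells exposed to compound for 20 h before luminescence read; 0% = DMSO alone and 100% = MG132 at 30 µM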
# Target sequence (P30291 whole entry K328M): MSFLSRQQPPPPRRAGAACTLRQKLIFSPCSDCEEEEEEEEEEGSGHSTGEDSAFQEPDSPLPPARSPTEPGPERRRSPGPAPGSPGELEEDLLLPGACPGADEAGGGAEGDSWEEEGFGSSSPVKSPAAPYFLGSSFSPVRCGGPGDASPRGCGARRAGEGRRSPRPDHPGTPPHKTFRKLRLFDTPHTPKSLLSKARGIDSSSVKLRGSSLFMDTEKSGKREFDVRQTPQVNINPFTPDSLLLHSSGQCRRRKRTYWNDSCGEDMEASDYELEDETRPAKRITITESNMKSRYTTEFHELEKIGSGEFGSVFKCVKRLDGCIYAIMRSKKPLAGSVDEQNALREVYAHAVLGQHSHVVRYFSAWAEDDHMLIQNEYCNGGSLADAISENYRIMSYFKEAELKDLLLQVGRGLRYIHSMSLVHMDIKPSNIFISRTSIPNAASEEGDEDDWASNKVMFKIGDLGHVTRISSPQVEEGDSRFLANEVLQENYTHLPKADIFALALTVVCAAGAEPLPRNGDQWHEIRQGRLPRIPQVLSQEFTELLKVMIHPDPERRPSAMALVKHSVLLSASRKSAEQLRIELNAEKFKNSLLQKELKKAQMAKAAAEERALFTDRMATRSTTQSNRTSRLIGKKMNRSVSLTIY
# MT stabilize HCS = stabilizes microtubules in HeLa cells | AID 2205 | HeLa tubulin immunostaining HCS, 24 h; share of cells brighter than vehicle mean+2SD | % tubulin-high responders, % at 10 µM | actives 0.83% (n = 200,000);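 active = plate Z-score above 3 for both tubulin-high and condensed-nucleus cell shares, with cell loss under 80%, at 10 µM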;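 note: anti alpha tubulin signal scored within the nucleus-defined area of each cell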
# Insulin prom up = MIN6 insulin promoter up-regulation; MIN6 insulin promoter-GFP reporter, high-content imaging; stronger effect = higher value; z-score at 5 µM; actives 0.3% (n = 190,000);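 active = z-score above 3 at 5 µM with at least 500 cells counted in the well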
# Autophagy HCS = modulators of autophagy; MEF GFP-LC3 puncta imaging; test concentration mostly 10 µM; calls only at 10 µM (by protocol); actives 0.98% (n = 190,000); AID 463193;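 active = percentage of spot-positive cells more than 3 SD above its plate mean, without a fluorescence outlier flag or 80% toxicity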;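 note: spot-positive cell cutoff set from DMSO-treated cells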
# b-catenin transl = alters nuclear translocation of beta-catenin in HeLa cells. immunofluorescence imaging. actives 0.3% (n = 190,000). nuclear translocation activity, % at 5 µM;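 active = nuclear translocation activity above 50% at 5 µM, with a well cell count of 50 or more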;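 note: per-cell ratio of nuclear to cytoplasmic median beta-catenin stain intensity; plate controls were DMSO negative control for no effect and GSK-3 inhibitor IX positive control for full effect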
#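 Signal – beta-catenin immunofluorescence imaging with DAPI · Test system – human HeLa cell line · Dosing – 5 µM primary single dose, 0.1% DMSO, 0.02–20 µM confirmation series · Measure – % activation, nuclear-to-cytoplasmic median beta-catenin signal ratio per cell · Incubation – 24 h compound exposure at 37°C, 5% CO2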
# An asterisk follows results filed as active; i = inactive; ? = inconclusive; nt = no result given; + = active, no number.
SMILES,Wee1 stabilizer,MT stabilize HCS,Insulin prom up,Autophagy HCS,b-catenin transl
O=C(Cc1ccc(-n2cccc2)cc1)NCc1ccccc1Cl,-1.4,24.5*,0.06,i,62.8*
COc1cccc(OCCn2cc(/C=N/NC(=O)c3ccncc3)c3ccccc32)c1,-0.5,2.2,-0.06,+,1.0
Cc1ccccc1C=Nc1ccccc1C(N)=O,3.1,21.6*,0.27,?,27.9
CSc1nsc(/C=C/Nc2ccc(C)c(C)c2)c1C#N,3.0,3.6,0.33,i,-0.2
C/C(=N\n1cnnc1)c1ccccc1,-1.3,1.7,0.26,i,0.6
CC(C)(C)NC(=O)CSc1nc(-c2ccccc2)c(-c2ccccc2)[nH]1,1.3,15.0*,-0.24,i,-1.0
Cc1cccn2c(=O)c3cc(C(N)=S)c(=N)n(CCCOC(C)C)c3nc12,15.0*,4.5,-0.86,i,-0.8
Clc1ccccc1-c1nnc(-c2cccs2)o1,10.2*,3.4,-0.23,i,-4.0
O=C(NC1CC1)c1cccc(Nc2ccc(-c3ccc4c(c3)OCCO4)nn2)c1,2.2,4.3,-0.12,i,nt
N#C/C(=C\c1cccn1-c1ccccc1)C(=O)NC1CCCCC1,0.6,30.4*,-0.28,i,2.6
CC(=O)Nc1ccc(NC(=O)C(OC(=O)c2ccccc2)C(OC(=O)c2ccccc2)C(=O)O)cc1 (stereo not given),0.7,3.4,0.12,i,1.3
O=S(=O)(NCc1ccccc1)c1cnc[nH]1,-0.6,1.2,0.27,i,-1.4
CCCC(=O)Nc1ccc(NC(=S)NC(=O)c2ccccc2[N+](=O)[O-])cc1,-0.2,10.1*,0.04,i,nt
CCCC(=O)Nc1nc2ccc(NC(=O)c3ccccc3F)cc2s1,7.2,34.1*,-0.16,i,6.4
Cc1cc2oc(=O)cc(Cn3ncc(Cl)c(Cl)c3=O)c2cc1Cl,-1.5,6.3,?,+,-2.6
O=C(CSc1nnnn1-c1cccc2ccccc12)NC(C(=O)O)(c1ccccc1)c1ccccc1,-1.7,2.1,nt,i,-2.7
O=C(C1c2ccccc2Oc2ccccc21)N1CCN(c2ccc(Cl)cc2)CC1,0.7,33.1*,0,i,nt
Oc1ccc(-c2nc3ccc4ccccc4c3c3c2CCC3)cc1O,9.5*,8.5,-1.11,i,-1.2
Cc1ccc(C2CC(c3ccccc3)=NN2C(=S)Nc2ccccc2)o1 (stereo not given),3.2,49.7*,nt,i,nt
CS(=O)(=O)N1CCN(CC(=O)NC2CCCCC2)CC1,-1.8,1.5,0.4,i,0.5
COc1ccc(CNc2ccc(C)c(C)c2)cc1,1.4,2.1,0.25,i,0.2
CC1C/C(=N/O)C(C)CN1 (stereo not given),0.5,2.6,-0.45,i,nt
C/C(=N\Nc1ccc(S(=O)(=O)N2CCOCC2)cc1[N+](=O)[O-])C(C)C,2.9,7.2,-1.11,i,-0.2
CC(C)(C)c1nn2cnnc2n(/N=C/c2ccc(O)cc2)c1=O,3.9,4.3,0.03,i,0.9
O=C(Nc1ccc(Cl)cc1)c1cccs1,1.3,1.5,-0.66,i,-0.1
SMILES,Wee1 stabilizer,MT stabilize HCS,Insulin prom up,Autophagy HCS,b-catenin transl
CCOc1ccc(S(=O)(=O)N(C(=O)c2ccco2)c2cc3sc(=O)oc3c3ccccc23)cc1,0.6,19.1*,-0.66,i,0.4
CC(=O)Nc1ccc(S(=O)(=O)NC(C)C(=O)NCCc2ccc(F)cc2)cc1 (stereo not given),0.3,1.5,-0.48,i,-1.4
O=C(CCN1C(=O)COc2ccccc21)NCc1cccs1,0.8,2.7,-0.22,i,-0.7
CNc1ccc(/C=C(\C#N)c2ccccn2)cc1[N+](=O)[O-],0.0,1.9,-0.24,i,1.7
COc1ccc(-n2nnnc2-c2cccc(OC)c2)cc1,2.6,18.4*,0.04,+,42.4
O=C(CCCc1nc(-c2ccccc2Cl)no1)N1CCOCC1,-0.9,2.7,0,i,-2.7
COC(=O)c1nn2c(C(F)(F)F)cc(-c3ccc(Br)o3)nc2c1Br,1.3,6.5,0.23,+,-7.8
CNC(=O)COC(=O)c1cc(SC)ccc1Cl,-1.8,4.4,0.25,+,-6.6
COc1cccc(C(=O)Nc2ccc(S(=O)(=O)Nc3cc(C)nc(C)n3)cc2)c1,0.4,1.6,-0.35,i,0.8
Cc1ccc(-c2csc(=Nc3cccnc3)n2CCCn2ccnc2)cc1C,-4.1,2.1,-3.01,i,-0.5
Cn1nc(C(C)(C)C)c(NC(=O)c2cccs2)c1C(C)(C)C,-0.6,nt,-0.43,nt,-3.5

# Assay outcomes from PubChem BioAssay.
